From paper PMC2704382 (Cell, 2009) come the findings set out here.

Read-outs that look alike come from different tables or passages of the source.

Assay [1] concerns LEF/TCF. Put plainly: TCF reporter activity in DISC1 knockdown cells. Format: cell-based.
Assay [2] relates to DISC1 knockdown AHP cells. In words: BrdU incorporation in DISC1 knockdown AHP cells. The format is cell-based. The essentials:
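Lentivirus-transduced AHPs (GFP marker) seeded on polyornithine/fibronectin-coated coverslips and pulsed with BrdU (10 µM) in medium for 2 hours. Fixed in 4% paraformaldehyde and immunostained for BrdU. Five random fields and over 500 cells counted per experiment. Read-out is the percentage of GFP-positive cells also BrdU-positive.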
A general note: Uptake of a labelled nucleoside into DNA is a usual measure of proliferation.

Assay [3] deals with neural progenitor proliferation in mouse embryonic brains. In words: BrdU labeling in shRNA electroporated embryonic brains. The format is in vivo.
Assay [4] concerns adult hippocampal progenitor proliferation in dentate gyrus. Format: in vivo, mouse. Particulars: 2 mg/kg every other day for 2 weeks, n=5.
Assay [5] has as its system GSK3β. Put plainly: In vitro GSK3β kinase assay. As to conditions: for Inhibition of GSK3β: in vitro kinase assay. Format: biochemical.
In assay [6] the test system is GSK3β. In words: GSK3β surface plasmon resonance. Particulars: SPR, peptide 25 µM. Format: binding. (Surface plasmon resonance follows binding to a sensor surface in real time, without labels.)

Regarding `Cc1c[nH]c(-c2cnc(NCCNc3ccc(C#N)cn3)nc2-c2ccc(Cl)cc2Cl)n1` [CHIR-99021], the TCF activity result in assay [1] is given as “rescued TCF activity in DISC1 knockdown cells to control levels”.

Consider `Cn1cc(C2=C(c3ccc(Cl)cc3Cl)C(=O)NC2=O)c2ccccc21` [SB-216763], for which, in assay [2], the “Cell proliferation evaluated by BrdU incorporation” value was “restored cell proliferation”. For the same compound, the BrdU labeling index entry in assay [3] (DISC1 shRNA electroporated embryonic brains) is listed as “rescued the BrdU labeling index”. Also, in assay [3] (control shRNA electroporated mouse embryonic brains), the BrdU labeled cells result is on record as “increased BrdU labeled cells”. The TCF activity entry in assay [1] is listed as “rescued TCF activity in DISC1 knockdown cells to control levels”. Further, the “Number of BrdU positive cells” value in assay [4] (DISC1 shRNA-1 injected mice) is on record as “rescued the reduction in BrdU positive cells”; in assay [4] (mice infected with control virus) it was “significantly increased”.

For “DISCtide2: 15-mer peptide that encompasses mDISC1 amino acids 211 to 225 (SFSFIQLSLGAAGER)”, in assay [5] (data not shown, concentration not given), the “Inhibition of GSK3β kinase activity” value is reported as “failed to inhibit”. The “Percent theoretical maximal response” value in assay [6] came to 238%.

As to “DISCtide-1: synthesized peptide from mDISC1 spanning amino acids 195 to 238 (PADIASLPGFQDTFTSSFSFIQLSLGAAGERGEAEGCLPSREAE)”, in assay [5] (dose-response curve, n=3), the “Potency of GSK3β inhibition compared with L803-mts” value is reported as “more potently than L803-mts”. Further, the “Dose dependence of inhibition of recombinant GSK3β catalytic activity” value in assay [5] (in vitro) was “dose dependent”. The “Inhibition of GSK3β” value in assay [5] (10 µM peptide) is reported as “inhibited”. Besides, the “Percent theoretical maximal response” value in assay [6] is 197%.

For the compound “Peptide-neg: synthesized peptide from mDISC1 spanning amino acids 40–77 (GYMRSTAGSGIGFLSPAVGMPHPSSAGLTGQQSQHSQS)”, the “Inhibition of GSK3β” value in assay [5] (80 µM peptide) was “did not inhibit”. Also, in assay [6], the “Percent theoretical maximal response” value amounted to 62%.
